In ChEMBL document CHEMBL5674876, “Epigenetic Activation of Pro-angiogenic Signaling Pathways in Human Endothelial Progenitors Increases Vasculogenesis” (Stem Cell Reports, 2017):
The source made the active and inactive calls. No cut-off for these calls is given here.

Columns and labels:
[1] = test system: HUVEC; experiment: Effect on pro-angiogenic property in human umbilical cord derived endothelial colony forming cells assessed as formation of capillary network on matrigel at 330 nM; format: functional, cell-based
Outline: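 Drug- or vehicle-pretreated ECFCs seeded at 5,000 cells/well on phenol-red-free growth-factor-reduced Matrigel in duplicate; after 24 hr stained with 5 μg/mL calcein 5 min at 37°C, imaged at 2.5×. Total tube length expressed as percentage of vehicle control ±SEM, three independent experiments.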

[2] = test system: HUVEC; experiment: Effect on pro-angiogenic property in human umbilical cord derived endothelial colony forming cells assessed as cell migration treated at 330 nM for 10 hrs measured by crystal violet staining analysis based gap closure assay; format: functional

## CC(/C=C/C(=O)NO)=C\[C@@H](C)C(=O)c1ccc(N(C)C)cc1
[1]
  Activity: Active
[2]
  Activity: Active
